Active and inactive are the calls of the source. No cut-off for these calls is given here. Square brackets hold non-standard residues; d marks the D form. Peptide text beside a SMILES is read from it. Lys(Thioacetyl) = CC(=S)NCCCC[C@H](N)C(=O)O

Test [1] concerns the target T1, NAD-dependent protein deacylase sirtuin-6 (Homo sapiens, UniProt Q8N6T7). The experiment in a line: Inhibition of human recombinant SIRT6 assessed as 7-amino-4-methylcoumarin labelled Arg-His-Lys-Lys(epsilon-acetyl) substrate deacetylation at 200 uM after 90 mins by Fluor-de-Lys assay. The procedure, abridged:
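Single-point screen at 200 μM in a commercial in vitro SIRT6 deacetylation activity kit with Fluor de Lys fluorescence read-out, reported as percent inhibition of deacetylation.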

The target in test [2] is T1, NAD-dependent protein deacylase sirtuin-6. Briefly: Inhibition of human recombinant SIRT6 assessed as 7-amino-4-methylcoumarin labelled Arg-His-Lys-Lys(epsilon-acetyl) substrate deacetylation after 90 mins by Fluor-de-Lys assay. The procedure, abridged: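 Commercial in vitro SIRT6 deacetylation kit with Fluor de Lys read-out. The IC50 was determined in two separate runs, each in triplicate, and reported as the average of the six measurements.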

The target is the same in test [3]. The experiment in a line: Inhibition of N-terminal His-tagged human recombinant SIRT6 (13 to 308) expressed in Escherichia coli Rosetta2 cells assessed as FdL-1 peptide substrate deacetylation at 100 uM after 45 mins by Fluor-de-Lys assay.

T1 sequence (Q8N6T7 whole entry): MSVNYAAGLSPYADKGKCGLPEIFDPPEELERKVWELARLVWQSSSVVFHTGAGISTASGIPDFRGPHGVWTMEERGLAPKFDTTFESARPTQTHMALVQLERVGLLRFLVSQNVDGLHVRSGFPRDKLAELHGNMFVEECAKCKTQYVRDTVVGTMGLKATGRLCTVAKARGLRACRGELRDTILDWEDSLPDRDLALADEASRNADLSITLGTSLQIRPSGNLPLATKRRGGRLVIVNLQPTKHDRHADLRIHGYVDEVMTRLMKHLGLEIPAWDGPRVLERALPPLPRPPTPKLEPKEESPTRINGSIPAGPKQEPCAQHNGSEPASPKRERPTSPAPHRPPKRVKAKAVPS

For orientation: inhibition means the percentage by which the read-out fell short of the control. For `CC(=O)N[C@@H](C)C(=O)N[C@@H](CCCCNC(=S)CC(C)C)C(=O)N[C@@H](C)C(=O)O`, the inhibition entry in test [1] is “Active”.

Consider `CSCC[C@H](NC(=O)[C@@H](NC(=O)[C@H](CCCCNC(C)=S)NC(=O)[C@H](CC(=O)O)NC(=O)[C@@H](N)CO)[C@@H](C)O)C(=O)O` (H-SD[Lys(Thioacetyl)]TM-OH), for which the inhibition in test [1] came out at 35%. By IC50 is commonly meant the concentration that gives 50% inhibition. Consider `CSCC[C@H](NC(=O)[C@H](CC(C)C)NC(=O)[C@H](CCCCNC(C)=S)NC(=O)[C@H](CCCCN)NC(=O)[C@@H](N)Cc1cnc[nH]1)C(=O)O` (H-HK[Lys(Thioacetyl)]LM-OH), for which the IC50 in test [2] stood at 78 µM. In test [1], the inhibition turned out to be 62%.

Take `O=C1c2ccccc2C(=O)c2c1ccc(N1C(=O)c3ccccc3C1=O)c2-c1c(N2C(=O)c3ccccc3C2=O)ccc2c1C(=O)c1ccccc1C2=O`: the inhibition in test [3] is 25%. `Nc1cc2c(nc3c4ccccc4ccc3[n+]2-c2cccc3ccccc23)c2ccccc12`: in test [3], the inhibition amounted to 25%. Turning to `CC(=S)NCCCC[C@H](NC(=O)[C@@H]1CCCN(C(=O)OC(C)(C)C)C1)C(=O)N[C@@H](C)C(=O)O`, in test [1], the inhibition result was “Active”. Take `O=C1c2ccccc2C(=O)c2c(Nc3cc4c5c(ccc6c7ccc8c9c(cc(Nc%10cccc%11c%10C(=O)c%10ccccc%10C%11=O)c(c3c56)c97)-c3ccccc3C8=O)C(=O)c3ccccc3-4)cccc21`: the inhibition in test [3] was determined as 25%. With `CC(=O)N[C@@H](C)C(=O)N[C@@H](CCCCNC(=O)C=C(C)C)C(=O)N[C@@H](C)C(=O)O`, the inhibition in test [1] turned out to be 26%. Regarding `CC(=S)NCCCC[C@H](NC(=O)OCc1ccccc1)C(=O)NC1CCCCC1`, the inhibition result in test [1] was “Active”. `CC(=[Se])NCCCC[C@H](NC(=O)OCc1ccccc1)C(=O)Nc1ccccc1`: in test [2], the IC50 was 285 µM. The inhibition in test [1] was 62%. In the case of `CC(=O)N[C@@H](C)C(=O)N[C@@H](CCCCNC(=O)CC(C)C)C(=O)N[C@@H](C)C(=O)O`, in test [1], the inhibition entry is “Active”.

As to `CC(=S)NCCCC[C@H](NC(=O)CCc1ccccc1)C(=O)N[C@@H](C)C(=O)O`, in test [1], the inhibition entry was “Active”.

Consider `CN1C[C@H](C(=O)N[C@]2(C)O[C@@]3(O)[C@@H]4CCCN4C(=O)[C@H](Cc4ccccc4)N3C2=O)C=C2c3cccc4[nH]cc(c34)C[C@H]21`, for which, in test [3], the inhibition is 25%. With `CC(=S)NCCCC[C@H](NC(=O)OCc1ccccc1)C(=O)Nc1ccccc1`, the inhibition in test [1] was 36%. In the case of `CC(=O)N[C@@H](C)C(=O)N[C@@H](CCCCNC(C)=S)C(=O)N[C@@H](C)C(=O)O`, the inhibition in test [1] came to 54%. Turning to `O=C(C[n+]1ccc2ccccc2c1)c1ccc2ccc3ccccc3c2c1`, in test [3], the inhibition was found to be 25%.

For `CSCC[C@H](NC(=O)[C@H](CC(C)C)NC(=O)[C@H](CCCCNC(C)=S)NC(=O)[C@H](CCCCN)NC(=O)[C@H](C)N)C(=O)O` (H-AK[Lys(Thioacetyl)]LM-OH), the IC50 in test [2] was determined as 47 µM. Besides, in test [1], the inhibition was found to be 91%.

`Nc1cc2c(nc3c4ccccc4c(N)cc3[n+]2-c2cccc3ccccc23)c2ccccc12`: in test [3], the inhibition was determined as 25%.

The values are drawn from ChEMBL document CHEMBL2203212, “Peptides and Pseudopeptides as SIRT6 Deacetylation Inhibitors” (ACS Med Chem Lett, 2012).
